Source: ChEMBL document CHEMBL1124510, “(+/-)-7-chloro-8-hydroxy-1-(4'-[125I]iodophenyl)-3-methyl-2,3,4,5- tetrahydro-1H-3-benzazepine: a potential CNS D-1 dopamine receptor imaging agent” (J Med Chem, 1989)
Each block holds one compound with its values, some of them ahead of it.

Columns and labels:
[1] = species on record: Rattus norvegicus; assay: Selectivity ratio for biodistribution in brain and blood of rats after 15 minutes; Expressed as percent dose/gram ratio; format: ADME, organism-based; details: 0.25 h
In short: (§1)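 After femoral iv injection of [125I]FISCH in saline into halothane-anesthetized male Sprague-Dawley rats, tissues were weighed and gamma-counted. Percent dose/gram was calculated against the diluted injected dose, and the ratio was taken from the percent dose/gram values.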

[2] = species on record: Rattus norvegicus; assay: Selectivity ratio for biodistribution in brain and blood of rats after 2 minutes; Expressed as percent dose/gram ratio; format: ADME, organism-based; in short: as §1
[3] = species on record: Rattus norvegicus; assay: Selectivity ratio for biodistribution in brain and blood of rats after 60 minutes; Expressed as percent dose/gram ratio; format: ADME, organism-based; details: 1 h; in short: as §1
[4] = test system: Rattus norvegicus; assay: In vivo biodistribution in rats after an intravenous injection at 60 min was determined in spleen; Expressed as percent dose/organ; format: ADME, organism-based; details: 1 h
In short: (§2)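 [125I]FISCH in 0.2 mL saline was injected into the femoral vein of male Sprague-Dawley rats (225-300 g) under halothane. Rats were killed by cardiac excision at set times. Organs were weighed and gamma-counted against diluted aliquots of the dose. Blood and muscle totals assume 7% and 40% of body weight. Results are averages of six rats ± SD.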

[5] = test system: Rattus norvegicus; assay: In vivo biodistribution in rats after an intravenous injection at 60 min was determined in thyroid; Expressed as percent dose/organ; format: ADME, organism-based, Thyroid gland; details: 1 h; in short: as §2
[6] = test system: Rattus norvegicus; assay: In vivo biodistribution in rats after an intravenous injection at 60 min was determined in lung; Expressed as percent dose/organ; format: ADME, organism-based; details: 1 h; in short: as §2
[7] = test system: Rattus norvegicus; assay: In vivo biodistribution in rats after an intravenous injection at 60 min was determined in skin; Expressed as percent dose/organ; format: ADME, organism-based; details: 1 h; in short: as §2
[8] = test system: Rattus norvegicus; assay: In vivo biodistribution in rats after an intravenous injection at 15 min was determined in heart; Expressed as percent dose/organ; format: ADME, organism-based; details: 0.25 h; in short: as §2
[9] = test system: Rattus norvegicus; assay: In vivo biodistribution in rats after an intravenous injection at 15 min was determined in liver; Expressed as percent dose/organ; format: ADME, organism-based; details: 0.25 h; in short: as §2
[10] = test system: Rattus norvegicus; assay: In vivo biodistribution in rats after an intravenous injection at 15 min was determined in lung; Expressed as percent dose/organ; format: ADME, organism-based; details: 0.25 h; in short: as §2
[11] = test system: Rattus norvegicus; assay: In vivo biodistribution in rats after an intravenous injection at 15 min was determined in muscle; Expressed as percent dose/organ; format: ADME, organism-based, Muscle tissue; details: 0.25 h; in short: as §2
[12] = test system: Rattus norvegicus; assay: In vivo biodistribution in rats after an intravenous injection at 15 min was determined in skin; Expressed as percent dose/organ; format: ADME, organism-based; details: 0.25 h; in short: as §2
[13] = test system: Rattus norvegicus; assay: In vivo biodistribution in rats after an intravenous injection at 15 min was determined in spleen; Expressed as percent dose/organ; format: ADME, organism-based; details: 0.25 h; in short: as §2
[14] = test system: Rattus norvegicus; assay: In vivo biodistribution in rats after an intravenous injection at 15 min was determined in thyroid; Expressed as percent dose/organ; format: ADME, organism-based, Thyroid gland; details: 0.25 h; in short: as §2
[15] = test system: Rattus norvegicus; assay: In vivo biodistribution in rats after an intravenous injection at 15 min was determined in kidney; Expressed as percent dose/organ; format: ADME, organism-based; details: 0.25 h; in short: as §2
[16] = test system: Rattus norvegicus; assay: In vivo biodistribution in rats after an intravenous injection at 2 min was determined in blood; Expressed as percent dose/organ; format: ADME, organism-based; in short: as §2
[17] = test system: Rattus norvegicus; assay: In vivo biodistribution in rats after an intravenous injection at 2 min was determined in brain; Expressed as percent dose/organ; format: ADME, organism-based; in short: as §2
[18] = test system: Rattus norvegicus; assay: In vivo biodistribution in rats after an intravenous injection at 2 min was determined in heart; Expressed as percent dose/organ; format: ADME, organism-based; in short: as §2
[19] = test system: Rattus norvegicus; assay: In vivo biodistribution in rats after an intravenous injection at 2 min was determined in kidney; Expressed as percent dose/organ; format: ADME, organism-based; in short: as §2
[20] = test system: Rattus norvegicus; assay: In vivo biodistribution in rats after an intravenous injection at 2 min was determined in liver; Expressed as percent dose/organ; format: ADME, organism-based; in short: as §2
[21] = test system: Rattus norvegicus; assay: In vivo biodistribution in rats after an intravenous injection at 2 min was determined in lung; Expressed as percent dose/organ; format: ADME, organism-based; in short: as §2
[22] = test system: Rattus norvegicus; assay: In vivo biodistribution in rats after an intravenous injection at 2 min was determined in muscle; Expressed as percent dose/organ; format: ADME, organism-based, Muscle tissue; in short: as §2
[23] = test system: Rattus norvegicus; assay: In vivo biodistribution in rats after an intravenous injection at 2 min was determined in skin; Expressed as percent dose/organ; format: ADME, organism-based; in short: as §2
[24] = test system: Rattus norvegicus; assay: In vivo biodistribution in rats after an intravenous injection at 2 min was determined in spleen; Expressed as percent dose/organ; format: ADME, organism-based; in short: as §2
[25] = test system: Rattus norvegicus; assay: In vivo biodistribution in rats after an intravenous injection at 2 min was determined in thyroid; Expressed as percent dose/organ; format: ADME, organism-based, Thyroid gland; in short: as §2
[26] = test system: Rattus norvegicus; assay: In vivo biodistribution in rats after an intravenous injection at 60 min was determined in heart; Expressed as percent dose/organ; format: ADME, organism-based; details: 1 h; in short: as §2
[27] = test system: Rattus norvegicus; assay: In vivo biodistribution in rats after an intravenous injection at 60 min was determined in kidney; Expressed as percent dose/organ; format: ADME, organism-based; details: 1 h; in short: as §2
[28] = test system: Rattus norvegicus; assay: In vivo biodistribution in rats after an intravenous injection at 60 min was determined in liver; Expressed as percent dose/organ; format: ADME, organism-based; details: 1 h; in short: as §2
[29] = test system: Rattus norvegicus; assay: In vivo biodistribution in rats after an intravenous injection at 60 min was determined in muscle; Expressed as percent dose/organ; format: ADME, organism-based, Muscle tissue; details: 1 h; in short: as §2
[30] = test system: Rattus norvegicus; assay: In vivo biodistribution in rats after an intravenous injection at 15 min was determined in blood; Expressed as percent dose/organ; format: ADME, organism-based; details: 0.25 h; in short: as §2
[31] = test system: Rattus norvegicus; assay: In vivo biodistribution in rats after an intravenous injection at 15 min was determined in brain; Expressed as percent dose/organ; format: ADME, organism-based; details: 0.25 h; in short: as §2
[32] = molecular target: T1, D(1A) dopamine receptor (Rattus norvegicus, UniProt P18901); assay: In vitro binding affinity to the rat striatal homogenate
T1 sequence (P18901 whole entry): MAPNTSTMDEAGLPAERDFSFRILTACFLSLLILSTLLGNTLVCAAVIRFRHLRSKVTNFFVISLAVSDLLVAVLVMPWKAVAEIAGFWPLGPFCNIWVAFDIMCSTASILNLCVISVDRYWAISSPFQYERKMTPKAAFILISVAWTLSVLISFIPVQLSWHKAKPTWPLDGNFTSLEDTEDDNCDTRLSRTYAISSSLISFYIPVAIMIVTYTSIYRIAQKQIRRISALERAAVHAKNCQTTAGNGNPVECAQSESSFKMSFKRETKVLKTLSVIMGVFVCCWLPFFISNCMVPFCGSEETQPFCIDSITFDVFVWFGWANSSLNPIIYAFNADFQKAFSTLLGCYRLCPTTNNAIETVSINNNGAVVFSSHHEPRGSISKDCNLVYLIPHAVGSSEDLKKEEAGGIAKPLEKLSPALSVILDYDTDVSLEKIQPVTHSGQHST
In short: (§3)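 Saturation binding of [125I]FISCH to male Sprague-Dawley rat (200-250 g) striatal membranes. Tissue homogenized in ice-cold 50 mM Tris-HCl pH 7.4, pelleted twice at 20000g. Assay buffer 50 mM Tris pH 7.4, 120 mM NaCl, 5 mM KCl, 2 mM CaCl2, 1 mM MgCl2, with 40-60 μg protein. Incubated 20 min at 37 °C with stirring, then filtered through protamine-treated GF/B filters. Specific binding gives […].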

[33] = test system: Rattus norvegicus; assay: In vivo biodistribution in rats after an intravenous injection at 60 min was determined in blood; Expressed as percent dose/organ; format: ADME, organism-based; details: 1 h; in short: as §2
[34] = test system: Rattus norvegicus; assay: In vivo biodistribution in rats after an intravenous injection at 60 min was determined in brain; Expressed as percent dose/organ; format: ADME, organism-based; details: 1 h; in short: as §2
[35] = molecular target: T1, D(1A) dopamine receptor; assay: (§4) In vitro binding affinity to the rat striatal homogenate.
[36] = molecular target: T1, D(1A) dopamine receptor; assay: In vitro binding affinity towards Dopamine receptor D1 by displacing [125I]FISCH radioligand in rat striatal homogenate
In short: (§5)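 Assay buffer 50 mM Tris pH 7.4 with NaCl, KCl, CaCl2 and MgCl2, 40-60 μg protein. Incubated 20 min at 37 °C with stirring, then vacuum-filtered on GF/B filters pretreated with 0.2% protamine sulfate and washed with cold Tris.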

[37] = species on record: Rattus norvegicus; assay: as §4; in short: as §3
[38] = molecular target: T1, D(1A) dopamine receptor; assay: In vitro binding affinity towards dDopamine receptor D1 by displacing [125I]FISCH radioligand in rat striatal homogenate
In short: as §5, with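 “Competition against 0.15-0.30 nM [125I]FISCH on rat striatal membranes, each competitor at 7-11 concentrations. Assay” for “Assay”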

Structure (SMILES): CN1CCc2cc(Cl)c(O)cc2C(c2ccc([125I])cc2)C1 (stereo not given)
Ratio [1]: 6.19%
Ratio [2]: 7.35%
Ratio [3]: 3.08%
Biodistribution [4]: 0.67%
Biodistribution [5]: 0.04%
Biodistribution [6]: 1.47%
Biodistribution [7]: 9.25%
Biodistribution [8]: 0.38%
Biodistribution [9]: 14.72%
Biodistribution [10]: 2.73%
Biodistribution [11]: 34.22%
Biodistribution [12]: 9.62%
Biodistribution [13]: 0.56%
Biodistribution [14]: 0.06%
Biodistribution [15]: 2.09%
Biodistribution [16]: 3.46%
Biodistribution [17]: 2.27%
Biodistribution [18]: 1.97%
Biodistribution [19]: 5.98%
Biodistribution [20]: 17.1%
Biodistribution [21]: 8.55%
Biodistribution [22]: 35.68%
Biodistribution [23]: 7.43%
Biodistribution [24]: 2.79%
Biodistribution [25]: 0.11%
Biodistribution [26]: 0.18%
Biodistribution [27]: 1.31%
Biodistribution [28]: 12.32%
Biodistribution [29]: 19.07%
Biodistribution [30]: 2.28%
Biodistribution [31]: 1.4%
Kd [32]: 1.43 nM
Biodistribution [33]: 1.83%
Biodistribution [34]: 0.55%

Structure (SMILES): CN1CCc2ccc(O)cc2[C@@H](c2ccccc2)C1
Kd [35]: 197 nM

Structure (SMILES): CN1CCc2cc(Cl)c(O)cc2C(c2ccc(I)cc2)C1 (racemic)
Ki [36]: 1.71 nM

Structure (SMILES): O=C(c1ccc(F)cc1)C1CCN(CCn2c(=O)[nH]c3ccccc3c2=O)CC1 [KETANSERIN]
Ki [38]: > 3000 nM

The next lines start with the values.

Ki [36]: 13.4 nM
Kd [37]: 0.7 nM
Structure (SMILES): CN1CCc2cc(I)c(O)cc2[C@@H](c2ccccc2)C1 (racemic)

Kd [37]: 0.36 nM
Structure (SMILES): CN1CCc2cc(Cl)c(O)cc2[C@@H](c2ccccc2)C1 [SCH-23390]
